According to ChEMBL document CHEMBL1144285, “Pyrrolidinohydroquinazolines--a novel class of CCR3 modulators” (Bioorg Med Chem Lett, 2005):

Target: T1, C-C chemokine receptor type 3 (Homo sapiens, UniProt P51677)
T1 sequence (P51677 whole entry): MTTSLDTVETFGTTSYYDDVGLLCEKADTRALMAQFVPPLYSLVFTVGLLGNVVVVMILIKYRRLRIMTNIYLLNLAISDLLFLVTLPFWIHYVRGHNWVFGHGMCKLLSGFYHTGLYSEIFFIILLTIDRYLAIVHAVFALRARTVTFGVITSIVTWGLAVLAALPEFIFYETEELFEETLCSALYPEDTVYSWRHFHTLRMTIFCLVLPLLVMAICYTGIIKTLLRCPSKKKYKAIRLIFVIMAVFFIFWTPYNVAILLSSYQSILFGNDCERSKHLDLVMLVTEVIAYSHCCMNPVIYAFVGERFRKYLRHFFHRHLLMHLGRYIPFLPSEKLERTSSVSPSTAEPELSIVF
Assay: Binding affinity measured for human C-C chemokine receptor type 3 expressed on human K562 cell membrane
Assay type: cell membranes
Procedure, shortened: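 Membranes from K562 cells transfected with human CCR3 (disrupted by nitrogen decompression, spun 40,000g, 4 °C, 1 h), 0.5–5 µg protein/well. SPA with WGA-coated PVT beads and 125I-rh eotaxin-1. Compounds added as DMSO dilutions, incubated 2 h. Buffer: 25 mM HEPES, 25 mM MgCl2, 1 mM CaCl2, 0.1% BSA. Unlabelled rh eotaxin defined nonspecific binding. Ki obtained by iterative mass-action fitting.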

Row | Ki | Compound
1 | 2.9 µM | C(=C1/CCN2Cc3ccccc3N=C12)/c1ccccc1-c1ccccc1
2 | 1.6 µM | FC(F)(F)c1ccccc1/C=C1\CCN2Cc3ccccc3N=C12
3 | 3.9 µM | COc1ccc(/C=C2\CCn3c2nc2ccccc2c3=N)cc1
4 | 0.26 µM | Cc1sc2nc3n(c(=N)c2c1C)CC/C3=C\c1ccccc1Br
5 | 0.27 µM | Cc1oc2nc3n(c(=N)c2c1C)CC/C3=C\c1ccccc1Br
6 | 1.4 µM | CN(C)c1ccc(/C=C2\CCN3Cc4ccccc4N=C23)c(Cl)c1
7 | 1.8 µM | Clc1cccc(Cl)c1/C=C1\CCN2Cc3ccccc3N=C12
8 | 0.93 µM | Fc1ccc(/C=C2\CCN3Cc4ccccc4N=C23)c(Cl)c1
9 | 0.035 µM | N=c1c2ccccc2nc2n1CC/C2=C\c1ccccc1Cl
10 | 0.83 µM | N=c1c2nc[nH]c2nc2n1CC/C2=C\c1ccccc1Br
11 | 0.11 µM | Clc1ccccc1/C=C1\CCN2Cc3ccccc3N=C12
12 | 0.076 µM | N=c1c2ccccc2nc2n1CC/C2=C\c1ccccc1I
13 | 0.36 µM | CCc1ccccc1/C=C1\CCn2c1nc1ccccc1c2=N
14 | 0.29 µM | N=c1c2c(C3CC3)csc2nc2n1CC/C2=C\c1ccccc1Br
15 | 4.5 µM | CCOc1ccccc1/C=C1\CCN2Cc3ccccc3N=C12
16 | 1.4 µM | Fc1ccccc1/C=C1\CCN2Cc3ccccc3N=C12

Row | Ki | Compound
17 | 1.2 µM | CC(C)(C)c1csc2nc3n(c(=N)c12)CC/C3=C\c1ccccc1Br
18 | 0.09 µM | Brc1ccccc1/C=C1\CCN2Cc3ccccc3N=C12
19 | 0.028 µM | N=c1c2ccsc2nc2n1CC/C2=C\c1ccccc1Br
20 | 0.35 µM | N=c1c2c3c(sc2nc2n1CC/C2=C\c1ccccc1Br)CCCC3
21 | 0.31 µM | C/N=c1/c2ccccc2nc2n1CC/C2=C\c1ccccc1Br
22 | 0.028 µM | N=c1c2ccccc2nc2n1CC/C2=C\c1ccccc1Br
23 | 0.72 µM | Clc1ccc(/C=C2\CCN3Cc4ccccc4N=C23)cc1Cl
24 | 0.14 µM | CCC1C/C(=C\c2ccccc2Cl)C2=Nc3ccccc3CN21 (stereo unspecified)
25 | 7.9 µM | Fc1ccc(C2C/C(=C\c3ccccc3Br)C3=Nc4ccccc4CN32)cc1 (stereo unspecified)
26 | 0.82 µM | N=c1c2cccnc2nc2n1CC/C2=C\c1ccccc1Br
27 | 6.1 µM | N#C/N=c1/c2ccccc2nc2n1CC/C2=C\c1ccccc1Br
28 | 3.2 µM | FC(F)(F)Oc1ccccc1/C=C1\CCN2Cc3ccccc3N=C12
29 | 0.25 µM | CCCCC1C/C(=C\c2ccccc2Br)C2=Nc3ccccc3CN21 (stereo unspecified)
30 | 1.4 µM | CCc1ccccc1/C=C1\CCN2Cc3ccccc3N=C12
31 | 1.7 µM | Clc1ccc(/C=C2\CCN3Cc4ccccc4N=C23)c(Cl)c1
